{"data": "Published values of several laboratories", "SLC6A3": "Sodium-dependent dopamine transporter (SLC6A3, Homo sapiens, UniProt Q01959)", "PDE10A": "cAMP and cAMP-inhibited cGMP 3',5'-cyclic phosphodiesterase 10A (PDE10A, Homo sapiens, UniProt Q9Y233)", "DRD3": "D(3) dopamine receptor (DRD3, Homo sapiens, UniProt P35462)"}
{"Structure (SMILES)": "CCOC(=O)[C@@]12C[C@@H]1[C@@H](n1cnc3c(NCCCCc4ccccc4)nc(C#Cc4ccc(Cl)s4)nc31)[C@H](O)[C@@H]2O", "target": "SLC6A3", "test": "ligand displacement, radioligand", "conditions": "10 µM", "measurement": "inhibition", "result": "9%"}
{"Structure (SMILES)": "COc1cc2ncnc(Cc3ccnc(-c4ccccc4)c3)c2cc1OC", "target": "PDE10A", "test": "enzyme activity, inhibitor, FP", "conditions": "0.1 µM", "measurement": "inhibition", "result": "58%"}
{"Structure (SMILES)": "Cc1[nH]c(C)c(S(=O)(=O)Nc2ccc(C(F)(F)F)c(Cl)c2)c1C(=O)N1C[C@@H](F)[C@H](F)C1 (relative stereo)", "target": "DRD3", "test": "β-arrestin recruitment, agonist", "conditions": "90 min", "measurement": "Emax", "result": "101%"}
{"Structure (SMILES)": "COc1ccc(Cc2ccnc3ccccc23)cc1OC", "target": "PDE10A", "test": "enzyme activity, inhibitor, FP", "conditions": "0.1 µM", "measurement": "inhibition", "result": "11%"}
{"Structure (SMILES)": "Cc1[nH]c(C)c(S(=O)(=O)Nc2ccc(C(=O)C3CC3)c(Cl)c2)c1C(=O)N1CCC(F)(F)C1", "target": "DRD3", "test": "β-arrestin recruitment, agonist", "conditions": "90 min", "measurement": "Emax", "result": "96%"}
{"Structure (SMILES)": "COc1ccc(Cc2nccc3cc(OC)c(OC)cc23)cc1", "target": "PDE10A", "test": "enzyme activity, inhibitor, FP", "conditions": "0.1 µM", "measurement": "inhibition", "result": "38%"}
{"Structure (SMILES)": "C1=C/COCc2cc(ccc2OCCN2CCCC2)Nc2nccc(n2)-c2cccc(c2)COC/1", "target": "AP2-associated protein kinase 1 (AAK1, Homo sapiens, UniProt Q2M2I8)", "test": "binding", "conditions": "0.1 µM", "measurement": "remaining binding", "result": "52%"}
{"Structure (SMILES)": "Cc1[nH]c(C)c(S(=O)(=O)Nc2cc(Cl)cc(Cl)c2Cl)c1C(=O)N1CCC(F)(F)C1", "target": "DRD3", "test": "β-arrestin recruitment, agonist", "conditions": "90 min", "measurement": "Emax", "result": "103%"}
{"Structure (SMILES)": "COc1cc2ccnc(C(=O)c3cccc4ccccc34)c2cc1OC", "target": "PDE10A", "test": "enzyme activity, inhibitor, FP", "conditions": "0.1 µM", "measurement": "inhibition", "result": "0%"}
{"Structure (SMILES)": "Cc1[nH]c(C)c(S(=O)(=O)Nc2ccc(C(F)(F)F)c(Cl)c2Cl)c1C(=O)N1CCC(F)(F)C1", "target": "DRD3", "test": "β-arrestin recruitment, agonist", "conditions": "90 min", "measurement": "Emax", "result": "105%"}
{"Structure (SMILES)": "CCCCC(=O)Nc1ccc(-c2ccc3ncn(CCC)c(=O)c3c2)cn1", "target": "Leukocyte tyrosine kinase receptor (LTK, Homo sapiens, UniProt P29376)", "test": "binding, competition with immobilised ligand", "conditions": "0.5 µM", "measurement": "remaining binding", "result": "100%"}
{"Structure (SMILES)": "CCOC(=O)[C@@]12C[C@@H]1[C@@H](n1cnc3c(NCCO)nc(I)nc31)[C@H](O)[C@@H]2O", "target": "SLC6A3", "test": "ligand displacement, radioligand", "conditions": "10 µM", "measurement": "inhibition", "result": "20%"}
{"Structure (SMILES)": "COc1ccc2oc(-c3ccc4nc(N)oc4c3)c/c(=N\\c3ccccc3NC(=O)CCN)c2c1", "target": "Discoidin domain-containing receptor 2 (DDR2, Homo sapiens, UniProt Q16832)", "test": "binding", "conditions": "1 µM", "measurement": "remaining binding", "result": "85%"}
{"Structure (SMILES)": "[2H]C1([2H])CCC([2H])([2H])N1C(=O)c1c(C)[nH]c(C)c1S(=O)(=O)Nc1ccc(C(F)(F)F)c(Cl)c1", "target": "DRD3", "test": "β-arrestin recruitment, agonist", "conditions": "90 min", "measurement": "Emax", "result": "92%"}
{"Structure (SMILES)": "COc1ccc2nccc(Cc3cccc(-c4ccccc4)c3)c2c1", "target": "PDE10A", "test": "enzyme activity, inhibitor, FP", "conditions": "0.1 µM", "measurement": "inhibition", "result": "5%"}
